Test results taken from article PMC2229322 (The Journal of General Physiology, 1996).
Each block holds one molecule with its values, some of them ahead of it.

Assays:
[1] = tested on: 391C Shaker K+ channel with intact N-type inactivation (Sh +); experiment: N-type inactivation of intact; type: cell-based, Drosophila; details: for effect of 391C modification on N-type inactivation current: voltage jump -80 to 0 mV, 50 ms, complete modification (Fig. 2)
Outline: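 Inside-out patches from HEK293 cells expressing channels with intact N-terminus, stepped -80 to 0 mV. Inactivation gate removed by internal trypsin perfusion. Traces normalised to the mean current of the last 20 ms after trypsin. Ag+ 20 nM for 2 min applied; completeness checked by pulsing at 0.25 Hz.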

[2] = target: E395C mutant Shaker K+ channel (Drosophila melanogaster, UniProt P08510, C301S/C308S/DEL6-46/E395C/T449V); experiment: Sensitivity of E395C to internal open channel blockers; type: cell-based; details: internal open channel blocker
[3] = tested on: 391C ShA Shaker K+ channel; experiment: Rate of chemical modification of 391C; type: cell-based, Drosophila; details: MTSET
[4] = tested on: 381C ShA Shaker K+ channel; experiment: Chemical modification of 381C; type: cell-based, Drosophila; details: for slope (time constant x [MTSET]) of current reduction: 381C
Outline: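 Inside-out patches from transfected HEK293 cells; […] to 0 mV from -100 mV holding. Computer-controlled reagent pulses of 1 or 2 s began ~500 ms after step onset; sampled 5 kHz, filtered 1 kHz. Time axis normalised to reagent concentration; current reduction fitted to single exponentials. Frequency runs alternated -100 with 0 or +60 mV, equal time at each.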

[5] = tested on: cysteine mutants (380-398) of the S4-S5 linker, ShA Shaker K+ channel; experiment: Chemical modification of cysteine mutants of the S4-S5 linker; type: cell-based, Drosophila; details: positions with large current reduction
Outline: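 Cysteine-substituted channels in inside-out patches from transfected HEK293 cells, pH 7.4 solutions. Thiol reagents applied internally; completeness of modification followed by pulsing at 0.25 Hz. Conditions: MMTS 2 mM, 1 min; Ag+ 20 nM, 2 min; MTSEA 100 µM, 30 s.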

[6] = tested on: 382C ShA Shaker K+ channel; experiment: Chemical modification of 382C; type: cell-based, Drosophila; details: vs 381C, toward more positive voltages (Fig. 7 C and E)
K+ channels = experiment: Test of perfusion change by TEA blockade; type: cell-based; details: internal TEA; reflects time course of solution change by perfusion system
Outline: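 Rapid internal solution exchange on excised patches via a computer-controlled solenoid perfusion system. Exchange speed assessed by applying TEA.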

Shaker K+ channel = details: intracellular application; ref Choi et al., 1991; cited from earlier work
[7] = Net charge of ball peptides; type: physicochemical; details: COOH terminal amidated, NH2 terminal positively charged
[8] = tested on: NH2-terminal deletion mutant Shaker K+ channel; details: ref Zagotta et al., 1990; cited from earlier work

Molecule: [Ag+] [Ag+, silver]
additional effect of 391C modification on tethered ball ([1]; Ag+ 20 nM for 2 min (Fig. 2)): additional ef- fect on the association rate
effect of 391C modification on N-type inactivation current [1]: increase in the steady- state current level without much change in the peak current

affinity of E395C mutant compared with wild-type channel [2]: reduced fourfold
Molecule: CCCCCCCCCC[N+](CC)(CC)CC [C10-TEA, de- cyltriethylammonium]

Molecule: CSS(C)(=O)=O [MMTS, Methyl methanethiosulfonate]
effect of 391C modification on N-type inactivation current [1]: increase in the steady- state current level without much change in the peak current

Molecule: C[N+](C)(C)CCSS(C)(=O)=O [MTSET, [(2-trimethylammoniuin)ethyl]methanethiosulfonate]
effect of 391C modification on N-type inactivation current [1]: parallel increase of the steady state and the peak current
total current after modification of A391C [3]: no reduction in the total current
voltage dependence of modification rate of 391C ([3]; Fig. 6C): higher at positive voltages
rate of modification of 381C with rapidly switching stimulus ([4]; 50 10-ms pulses vs 5 100-ms pulses, -100 to 0 mV): about threefold faster
slope (time constant x [MTSET]) of current reduction ([4]; MTSET, 0 mV (Fig. 7B)): 0.33 mM·s
slope (time constant x [MTSET]) of current reduction ([4]; MTSET, -120 mV (Fig. 7B)): 2.47 mM·s
current reduction by modification of 381C ([4]; MTSET, Fig. 7 A and B): > 80%
reactivity of positions 389 and 397 [5]: only very slowly reactive
shift of voltage dependence of gating and modification for 382C [6]: ~ 50 mV

Molecule: CC[N+](CC)(CC)CCSS(C)(=O)=O [MTSTEA, [(2-triethylammonium)ethyl] methanethiosulfonate]
effect of 391C modification on N-type inactivation current [1]: qualitatively similar results

affinity of E395C mutant compared with wild-type channel [2]: reduced fourfold
Molecule: CC[N+](CC)(CC)CC [TEA, tetraethylammonium]
time constant of TEA blockade observed (K+ channels): ~ 10 ms
effect on N-type inactivation (Shaker K+ channel): slows down N-type inactivation

Molecule: MAAVAGLYGLGEDRQHRKKQ [Shaker ball peptide]
net charge [7]: +3
reconstitution of fast inactivation by intracellular application [8]: effectively reconsti- tuted

Molecule: Trypsin
effect of removing the inactivation gate ([1]; 0.0025% trypsin perfused on inside-out patch (Fig. 2A)): larger non-inactivated current level
